Assay results: ChEMBL document CHEMBL4342485, “Discovery of Potent Benzolactam IRAK4 Inhibitors with Robust in Vivo Activity” (ACS Med Chem Lett, 2020)
Calls of active or inactive are those of the source. The rule behind the calls is not given here.

Columns and labels:
[1] = system: Mus musculus; assay: In vivo inhibition of IRAK4 in R848-induced C57BL/6 mouse assessed as inhibition of TNF alpha secretion at 3 mg/kg, po administered as nanosuspension at 1 hr prior to R848 challenge and measured after 1 hr by ELISA; assay type: functional, organism-based
Summary of the method: (§1)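 C57 black 6 mice dosed with vehicle or nanosuspension in 0.5% methyl-cellulose/0.2% tween-80 across a dose range 1 h before stimulation with TLR7/8 agonist R848; blood sampled 1 h after R848 (2 h post-dose). Plasma IFNα, IL-6 and TNFα measured, IFNα by ELISA; compound plasma levels also determined.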

[2] = Volume of distribution at steady state in rat at 1 mg/kg, iv or po; assay type: ADME, organism-based; settings: in vivo, read-out: Vdss
[3] = AUC (infinity) in dog at 1 mg/kg, iv or po; assay type: ADME, organism-based, Canis lupus familiaris; settings: in vivo
Summary of the method: (§2)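 Separate intravenous and oral PK studies, each dosed at 1 mg/kg. Plasma AUC was extrapolated to infinity and reported in µM*h. Half-life and oral bioavailability were derived from the same studies.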

[4] = system: Mus musculus; assay: In vivo inhibition of IRAK4 in R848-induced C57BL/6 mouse assessed as IFN alpha levels at 33.3 mg/kg, po administered as nanosuspension at 1 hr prior to R848 challenge and measured after 1 hr by ELISA relative to control; assay type: functional; parameters: scale not given: the % may be the effect or the level left
Summary of the method: (§3)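 C57 black 6 mice were given vehicle or compound as a nanosuspension in MCT (0.5% methyl-cellulose/0.2% tween-80) across a dose range, 1 h before TLR7/8 agonist R848 (resiquimod) stimulation. Blood was drawn 1 h after R848, which is 2 h after compound. Plasma IFNα was measured by ELISA against vehicle-treated, R848-stimulated animals. Plasma drug levels were taken at the same time.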

[5] = Half life in rat at 1 mg/kg, iv or po; assay type: ADME, organism-based; settings: in vivo
[6] = Protein binding in rat plasma at 5 uM incubated for 6 hrs by red equilibrium dialysis based LC-MS/MS analysis; assay type: ADME, cell-free; settings: read-out: PPB (converted)
[7] = Clearance in mouse plasma at 1 mg/kg, iv or po; assay type: ADME, organism-based
[8] = target: T1, Interleukin-1 receptor-associated kinase 4 (Homo sapiens, UniProt Q9NWZ3); assay: Inhibition of recombinant full-length N-terminal His6-tagged human IRAK4 expressed in baculovirus expression system using H-KKARFSRFAGSSPSQSSMVAR peptide as substrate after 90 mins by fluorescence polarisation assay
T1 sequence (Q9NWZ3 whole entry): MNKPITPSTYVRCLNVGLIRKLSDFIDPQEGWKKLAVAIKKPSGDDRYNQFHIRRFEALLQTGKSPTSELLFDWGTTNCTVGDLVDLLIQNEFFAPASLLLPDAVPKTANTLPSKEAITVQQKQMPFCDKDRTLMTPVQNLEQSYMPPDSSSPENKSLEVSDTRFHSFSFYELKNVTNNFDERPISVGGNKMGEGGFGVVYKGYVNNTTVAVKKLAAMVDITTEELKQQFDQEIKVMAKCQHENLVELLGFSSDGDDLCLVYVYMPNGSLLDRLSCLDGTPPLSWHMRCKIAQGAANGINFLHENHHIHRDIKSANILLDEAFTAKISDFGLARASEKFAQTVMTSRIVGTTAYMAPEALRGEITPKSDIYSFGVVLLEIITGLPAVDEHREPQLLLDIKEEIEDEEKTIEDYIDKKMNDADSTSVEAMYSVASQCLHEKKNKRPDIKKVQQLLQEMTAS

[9] = Apparent permeability across apical to basolateral side in dog MDCKI cells at 10 uM measured after 60 to 180 mins by lucifer yellow dye based LC-MS/MS analysis; assay type: ADME, cell-based, Canis lupus familiaris; settings: MDCK
Summary of the method: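 Apical-to-basolateral permeability measured in Madin–Darby canine kidney (MDCK) cell monolayers; reported in ×10–6 cm/s.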

[10] = AUC (infinity) in mouse at 1 mg/kg, iv or po; assay type: ADME, organism-based; settings: in vivo
[11] = Protein binding in cynomolgus monkey plasma at 5 uM incubated for 6 hrs by red equilibrium dialysis based LC-MS/MS analysis; assay type: ADME, cell-free, Macaca fascicularis; settings: read-out: PPB (converted)
[12] = system: Mus musculus; assay: In vivo inhibition of IRAK4 in R848-induced po dosed C57BL/6 mouse assessed as inhibition of IFN alpha secretion administered as nanosuspension at 1 hr prior to R848 challenge and measured after 1 hr by ELISA; assay type: functional, organism-based; summary of the method: as §1
[13] = Oral bioavailability in mouse at 1 mg/kg; assay type: ADME, organism-based; settings: in vivo
[14] = Protein binding in mouse plasma at 5 uM incubated for 6 hrs by red equilibrium dialysis based LC-MS/MS analysis; assay type: ADME, cell-free; settings: read-out: PPB (converted)
[15] = Protein binding in human plasma at 5 uM incubated for 6 hrs by red equilibrium dialysis based LC-MS/MS analysis; assay type: ADME, cell-free
[16] = AUC (infinity) in rat at 1 mg/kg, iv or po; assay type: ADME, organism-based; settings: in vivo; summary of the method: as §2
[17] = Volume of distribution at steady state in cynomolgus monkey at 1 mg/kg, iv or po; assay type: ADME, organism-based, Macaca fascicularis; settings: in vivo, read-out: Vdss
[18] = system: Mus musculus; assay: In vivo inhibition of IRAK4 in R848-induced C57BL/6 mouse assessed as IFN alpha levels at 1.2 mg/kg, po administered as nanosuspension at 1 hr prior to R848 challenge and measured after 1 hr by ELISA relative to control; assay type: functional; parameters: scale not given: the % may be the effect or the level left; summary of the method: as §3
[19] = system: Mus musculus; assay: In vivo inhibition of IRAK4 in R848-induced C57BL/6 mouse assessed as IFN alpha levels at 3.7 mg/kg, po administered as nanosuspension at 1 hr prior to R848 challenge and measured after 1 hr by ELISA relative to control; assay type: functional; parameters: scale not given: the % may be the effect or the level left; summary of the method: as §3
[20] = Half life in mouse at 1 mg/kg, iv or po; assay type: ADME, organism-based; settings: in vivo
[21] = Oral bioavailability in cynomolgus monkey at 1 mg/kg; assay type: ADME, organism-based, Macaca fascicularis; settings: in vivo
[22] = Clearance in rat plasma at 1 mg/kg, iv or po; assay type: ADME, organism-based
[23] = system: Mus musculus; assay: In vivo inhibition of IRAK4 in R848-induced C57BL/6 mouse assessed as IFN alpha levels at 11.1 mg/kg, po administered as nanosuspension at 1 hr prior to R848 challenge and measured after 1 hr by ELISA relative to control; assay type: functional; parameters: scale not given: the % may be the effect or the level left; summary of the method: as §3
[24] = Volume of distribution at steady state in mouse at 1 mg/kg, iv or po; assay type: ADME, organism-based; settings: in vivo, read-out: Vdss
[25] = Half life in cynomolgus monkey at 1 mg/kg, iv or po; assay type: ADME, organism-based, Macaca fascicularis; settings: in vivo
[26] = Clearance in cynomolgus monkey plasma at 1 mg/kg, iv or po; assay type: ADME, organism-based, Macaca fascicularis
[27] = system: Mus musculus; assay: In vivo inhibition of IRAK4 in R848-induced C57BL/6 mouse assessed as IL6 level at 100 mg/kg, po administered as nanosuspension at 1 hr prior to R848 challenge and measured after 1 hr by ELISA relative to control; assay type: functional; parameters: scale not given: the % may be the effect or the level left
Summary of the method: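 C57 black 6 mice were pretreated with vehicle or a compound nanosuspension in 0.5% methyl-cellulose/0.2% tween-80 over a dose range, 1 h before R848 stimulation. Blood was sampled 1 h post-R848, and IL-6 and TNFα levels were compared with vehicle-treated, R848-stimulated mice.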

[28] = Oral bioavailability in rat at 1 mg/kg; assay type: ADME, organism-based; settings: in vivo
[29] = Volume of distribution at steady state in dog at 1 mg/kg, iv or po; assay type: ADME, organism-based, Canis lupus familiaris; settings: in vivo, read-out: Vdss
[30] = Protein binding in dog plasma at 5 uM incubated for 6 hrs by red equilibrium dialysis based LC-MS/MS analysis; assay type: ADME, cell-free, Canis lupus familiaris; settings: read-out: PPB (converted)
[31] = Clearance in dog plasma at 1 mg/kg, iv or po; assay type: ADME, organism-based, Canis lupus familiaris
[32] = Oral bioavailability in dog at 1 mg/kg; assay type: ADME, organism-based, Canis lupus familiaris; settings: in vivo
[33] = target: T1, Interleukin-1 receptor-associated kinase 4
[34] = Half life in dog at 1 mg/kg, iv or po; assay type: ADME, organism-based, Canis lupus familiaris; settings: in vivo
[35] = system: Mus musculus; assay: In vivo inhibition of IRAK4 in R848-induced po dosed C57BL/6 mouse assessed as inhibition of TNFalpha secretion administered as nanosuspension at 1 hr prior to R848 challenge and measured after 1 hr by ELISA; assay type: functional, organism-based; summary of the method: as §1
[36] = system: Mus musculus; assay: In vivo inhibition of IRAK4 in R848-induced po dosed C57BL/6 mouse assessed as inhibition of IL-6 secretion administered as nanosuspension at 1 hr prior to R848 challenge and measured after 1 hr by ELISA; assay type: functional, organism-based; summary of the method: as §1
[37] = AUC (infinity) in cynomolgus monkey at 1 mg/kg, iv or po; assay type: ADME, organism-based, Macaca fascicularis; settings: in vivo; summary of the method: as §2

What does the source list for `CC(C)(O)[C@H](F)CN1Cc2cc(NC(=O)c3cnn4cccnc34)c(N3CCOCC3)cc2C1=O`?
inhibition [1]: Active; Vd [2]: 0.95 L/kg; AUC(0-inf) [3]: 3.1 µM·h; Activity [4]: -53%; half-life [5]: 1.6 h; fraction unbound at 6 h, 5 µM [6]: 0.086; clearance [7]: 29 mL/min/kg; Ki [8]: 1.4 nM; Papp A→B at 10 µM [9]: 9.1 to 9.2 ×10⁻⁶ cm/s; AUC(0-inf) [10]: 1.2 µM·h; fraction unbound at 6 h, 5 µM [11]: 0.332; inhibition [12]: Dose-dependent effect; bioavailability [13]: 34%; fraction unbound at 6 h, 5 µM [14]: 0.058; PPB [15]: 72.4%; AUC(0-inf) [16]: 3.8 µM·h; Vd [17]: 3.7 L/kg; Activity [18]: -12%; Activity [19]: -24%; half-life [20]: 1.9 h; bioavailability [21]: 47%; clearance [22]: 9.2 mL/min/kg; Activity [23]: -45%; Vd [24]: 2.2 L/kg; half-life [25]: 5.4 h; clearance [26]: 15.8 mL/min/kg; Activity [27]: -64%; bioavailability [28]: 31%; Vd [29]: 3.7 L/kg; fraction unbound at 6 h, 5 µM [30]: 0.224; clearance [31]: 11.3 mL/min/kg; bioavailability [32]: 109%; IC50 [33]: 190 nM; half-life [34]: 4.1 h; inhibition [35]: Dose-dependent effect; inhibition [36]: Dose-dependent effect; AUC(0-inf) [37]: 2.2 µM·h
